Results collected from several papers.
Read-out: enzyme activity
Action: inhibitor
EGFR: Epidermal growth factor receptor (EGFR, Homo sapiens, UniProt P00533)
CA2: Carbonic anhydrase 2 (CA2, Bos taurus, UniProt P00921)
DNA-3-methyladenine glycosylase: DNA-3-methyladenine glycosylase (Homo sapiens, UniProt P29372)
CDK6 with cyclin D3: Cyclin-dependent kinase 6, with cyclin D3 (CDK6, Homo sapiens, UniProt Q00534)
MTOR: Serine/threonine-protein kinase mTOR (MTOR, Homo sapiens, UniProt P42345)
YCK2: Serine/threonine protein kinase YCK2 (YCK2, Candida albicans, UniProt A0A1D8PKB4)

Nc1cc(N2C(=O)c3ccccc3C2=O)nc(SCC(=O)NN=Cc2ccc(Cl)cc2)n1
IC50 (EGFR): 0.88 µM

COc1c(Cl)cccc1Nc1c(-c2ccncc2OC[C@@H]2COCCO2)[nH]c2c1C(=O)NCC2
IC50 (EGFR; TR-FRET): < 0.0005 µM

C[C@@H]1O[C@@H](O[C@H]2[C@H](Oc3cc(O)c4c(c3)O[C@H](c3ccc(O)cc3)CC4=O)O[C@H](CO)[C@@H](O)[C@@H]2O)[C@H](O)[C@H](O)[C@H]1O
IC50 (CA2; absorbance): 0.083 µM

Clc1ccc(Nc2ccncc2)cc1Cl
IC50 (DNA-3-methyladenine glycosylase): > 99 µM

NS(=O)(=O)c1ccc(-n2nc(C(=O)NN=Cc3ccccc3O)cc2-c2ccccc2)cc1
IC50 (Serine/threonine-protein kinase B-raf (BRAF, Homo sapiens, UniProt P15056, V600E)): 17.5 µM

Cc1cc2c(C(N)=O)c(N)n(-c3c(C)ccc(O)c3C)c2nc1C
IC50 (Serine/threonine-protein kinase B-raf (BRAF, Homo sapiens, UniProt P15056); ADP detection): 0.0153 µM

Nc1cnccc1Nc1ccc(Cl)c(Cl)c1
IC50 (DNA-3-methyladenine glycosylase): > 99 µM

CNS(=O)(=O)c1ccc(Nc2ncc(C(F)(F)F)c(N3CCCC(C)(O)C3)n2)c(C)c1 (stereo not drawn)
IC50 (CDK6 with cyclin D3; radiometric): 4.32 µM

NS(=O)(=O)c1ccc(Nc2nc3nc(=S)[nH]c(-c4cccc(O)c4)c3s2)cc1
IC50 (CA2; absorbance): 0.0627 µM

CC(=O)c1nc2ccccc2n1Cc1cn([C@@H]2OC[C@@H](O)[C@H](O)[C@H]2O)nn1
IC50 (EGFR): 0.132 µM

COc1ccc(-c2ccc3c(N4CCOC[C@@H]4C)nc(N4CCOC[C@@H]4C)nc3n2)cc1C(=O)NCCOCCOCCOCCONC(=O)c1ccc(F)c(F)c1Nc1ccc(I)cc1F
IC50 (MTOR; FRET): 0.028 to 0.04 µM

Cn1cc(-c2ccnc3ccccc23)c(-c2ccccn2)n1
IC50 (YCK2; ADP detection): 0.55 µM

CNS(=O)(=O)c1ccc(Nc2ncc(C(F)(F)F)c([C@H]3CC[C@@](C)(O)CC3)n2)c(C)c1
IC50 (CDK6 with cyclin D3; radiometric): 8.65 µM

CCNC(c1ccccc1)c1c(N)[nH]c(=O)[nH]c1=O (stereo not drawn)
IC50 (EGFR): 0.653 µM

COc1ccc(-c2ccc3c(N4CCOC[C@@H]4C)nc(N4CCOC[C@@H]4C)nc3n2)cc1COCCOCCOCCOCCONC(=O)c1ccc(F)c(F)c1Nc1ccc(I)cc1F
IC50 (MTOR; FRET): 0.028 to 0.04 µM

CC(=O)c1nc2ccccc2n1Cc1cn([C@@H]2O[C@H](CO)[C@H](O)[C@H](O)[C@H]2O)nn1
IC50 (EGFR): 0.324 µM

O=C1CCC(N2C(=O)c3ccccc3C2=O)C(=O)N1 (stereo not drawn)
IC50 (EGFR): 1.13 µM

Oc1ccccc1-c1n[nH]cc1-c1ccnc2ccccc12
IC50 (YCK2; ADP detection): 0.35 µM

COc1ccc(N2CCN(Cc3cn4c(-c5ccc(Br)cc5)nnc4s3)CC2)cc1
IC50 (Ferroptosis suppressor protein 1 (AIFM2, Homo sapiens, UniProt Q9BRQ8); absorbance): 0.034 µM

CNS(=O)(=O)c1ccc(Nc2ncc(C(F)(F)F)c(N3CCC(C)(O)CC3)n2)c(C)c1
IC50 (CDK6 with cyclin D3; radiometric): 0.794 µM

c1ccc(-c2n[nH]cc2-c2ccncn2)nc1
IC50 (YCK2; ADP detection): 1.6 µM

Cc1cc2c(cc1C)N[C@H](c1ccccc1)[C@@H](O)C(=O)N2
IC50 (MTOR): 0.144 µM

c1ccc(Cn2cc(-c3ccnc4ccccc34)c(-c3ccccn3)n2)cc1
IC50 (YCK2; ADP detection): 1 µM

O=C1/C(=C/c2ccc3ccccc3c2O)NC(=S)N1c1ccccc1
IC50 (EGFR; ELISA): 0.183 µM
